We go through 5 compounds from ChEMBL document CHEMBL4000162, “Arborinane Triterpenoids from Rubia philippinensis Inhibit Proliferation and Migration of Vascular Smooth Muscle Cells Induced by the Platelet-Derived Growth Factor” (J Nat Prod, 2016).

The structures appear in SMILES notation. Active and inactive are the calls of the source. The calls are words filed in the database; no cut-off is given here.

Data set [1] has as its system VSMC. Nature of the data set: Antiproliferative activity against PDGF-BB-stimulated rat VSMC at 10 to 30 uM preincubated for 24 hrs followed by PDGF-BB addition measured after 24 hrs by MTT assay. Type of data set: functional, cell-based. The essentials:
(§1)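 Rat aortic VSMCs seeded at 3.5 × 10^4 cells/mL and grown in DMEM/10% FBS at 37 °C to 70% confluence. Serum-starved 24 h, given compound for 24 h (paclitaxel 1 μM reference), then stimulated with 25 ng/mL PDGF-BB for 24 h. MTT 5 mg/mL in serum-free DMEM for 4 h, DMSO solubilisation, absorbance read at 565 nm. Means ± SEM of triplicates.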

Data set [2] can be described thus: Cytotoxicity against rat VSMC assessed as decrease in cell viability at 10 to 30 uM after 48 hrs by MTT assay. Type of data set: cell-based. In outline: (§2)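 Rat aortic VSMCs seeded at 3.5 × 10^4 cells/mL in DMEM/10% FBS and grown to 70% confluence, then serum-free for 24 h. Exposed to compound for 48 h without PDGF (digitonin 100 μg/mL reference). Viability by MTT: 5 mg/mL for 4 h, DMSO, absorbance at 565 nm. Means ± SEM.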
Background: Formazan colour is commonly taken as a measure of viable cells.

Data set [3] has as its system VSMC. Nature of the data set: Antimigratory activity against PDGF-BB-stimulated rat VSMC at 10 to 30 uM preincubated for 2 hrs followed by PDGF-BB addition measured after 48 hrs by scratch wound-healing assay. Type of data set: functional, cell-based. The essentials:
(§3)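 Rat aortic VSMCs (enzymatic dispersion; DMEM, 10% FBS) grown in 12-well plates to >90% confluence, serum-starved 24 h, scratched with two lines and imaged at 0 h. Pretreated 2 h with compound (paclitaxel 1 μM as reference), then 25 ng/mL PDGF-BB for 48 h. Fixed in 100% MeOH, stained with 0.5% crystal violet, migration area quantified from images. Means ± SEM of triplicate experiments.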

A short description of data set [4]: Antiproliferative activity against PDGF-BB-stimulated rat VSMC at 5 uM preincubated for 24 hrs followed by PDGF-BB addition measured after 24 hrs by MTT assay relative to control. It counts as functional. In outline: as §1
A short description of data set [5]: Cytotoxicity against rat VSMC assessed as decrease in cell viability at 5 uM after 48 hrs by MTT assay. Type of data set: cell-based. The essentials: as §2
Data set [6] can be described thus: (§4) Antimigratory activity against PDGF-BB-stimulated rat VSMC at 30 uM preincubated for 2 hrs followed by PDGF-BB addition measured after 48 hrs by scratch wound-healing assay. It counts as functional. The essentials:
as §3

The subject of data set [7] is VSMC. Nature of the data set: Antimigratory activity against PDGF-BB-stimulated rat VSMC preincubated for 2 hrs followed by PDGF-BB addition measured after 48 hrs by scratch wound-healing assay. It counts as functional, cell-based. In outline: as §3
The nature of data set [8]: Antimigratory activity against PDGF-BB-stimulated rat VSMC at 10 uM preincubated for 2 hrs followed by PDGF-BB addition measured after 48 hrs by scratch wound-healing assay. Type of data set: functional. The essentials:
as §3

Data set [9] relates to VSMC. Nature of the data set: Antimigratory activity against PDGF-BB-stimulated rat VSMC preincubated for 2 hrs followed by PDGF-BB addition measured after 48 hrs by photograph-based scratch wound-healing assay. Type of data set: functional, cell-based. The essentials: as §3
Data set [10] concerns VSMC. Kind of data set: Antiproliferative activity against PDGF-BB-stimulated rat VSMC at 30 uM preincubated for 24 hrs followed by PDGF-BB addition measured after 24 hrs by MTT assay. Type of data set: functional, cell-based. In outline: as §1
A short description of data set [11]: Cytotoxicity against rat VSMC assessed as decrease in cell viability at 30 uM after 48 hrs by MTT assay. Type of data set: cell-based. The essentials: as §2
Data set [12] concerns VSMC. The data set is described as §4. It counts as functional. In outline: as §3

Usually inhibition stands for the relative decrease from the control value, in per cent.

For `CC(=O)O[C@@H]1C[C@@H](C(C)C)[C@]2(C)CC[C@@]3(C)[C@H]4C(=CC[C@]3(C)[C@@H]12)[C@@]1(C)CC[C@H](O)C(C)(C)[C@@H]1C[C@@H]4O`, the inhibition result in data set [1] was “Active”. Also, the Activity result in data set [2] is reported as “Toxic”. In [3], the outcome was Active.
In the case of `CC(C)[C@@H]1C[C@@H]2OC[C@]13CC[C@@]1(C)[C@H]4C(=CC[C@]1(C)[C@@H]23)[C@@]1(C)CC[C@H](O)C(C)(C)[C@@H]1C[C@@H]4O`, the inhibition entry in [1] was “Active”. In addition, the values for the Activity result in data set [2] and in data set [5] were “Toxic” and “Non-Toxic”, respectively. In [4], this compound yielded an inhibition at 5 µM of 62.6%. In [3], the outcome was Active.
`CC(=O)O[C@@H]1C[C@@H](C(C)C)[C@]2(C)CC[C@@]3(C)[C@H]4C(=CC[C@]3(C)[C@@H]12)[C@@]1(C)C=CC(=O)C(C)(C)[C@@H]1C[C@@H]4O`: the inhibition entry in [1] was “Active”. For the same compound, the Activity entry was “Toxic” in data set [2] and “Non-Toxic” in data set [5]. For the same compound, testing at 5 µM in [4] gave an inhibition of 41.1%.
For the compound `CC(=O)O[C@H]1CC[C@]2(C)C3=CC[C@]4(C)[C@H]5[C@H](O)C[C@@H](C(C)C)[C@]5(CO)CC[C@@]4(C)[C@@H]3[C@@H](O)C[C@H]2C1(C)C`, the Activity result is “Non-Toxic” in data set [2]; 57.6% in data set [6]; “Dose-dependent effect” in data set [7]; 38.5% in data set [8]; “Dose-dependent effect” in data set [9].
With `CC(=O)OC[C@@]12CC[C@@]3(C)[C@H]4C(=CC[C@]3(C)[C@H]1[C@H](O)C[C@H]2C(C)C)[C@@]1(C)CC[C@H](OC(C)=O)C(C)(C)[C@@H]1C[C@@H]4O`, the inhibition entry in data set [10] is “Active”. For the same compound, the Activity entry in data set [11] was “Toxic”. Besides, the outcome in data set [12] was Active.
